Data reported in PubChem BioAssay AID588483 (Southern Research Specialized Biocontainment Screening …, 2011).
Values joined by “and” are separate entries in the source; they are usually repeats but may differ in a detail not shown here. Equal values may be shown once. Active and inactive are the calls of the source.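 How the source made its calls: active means viability below 70% at any tested concentration, read as cytotoxicity; inactive means the rest.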

Tests used:
[1] = test system: HEp-2 cell viability, luminescence (cytotoxicity counter-screen); assay: viability loss of uninfected HEp-2 cells – cell-based, synthesized compounds, set 14, cytotoxicity control for RSV inhibitor project, dose response (AID 588483)
How it was run: (§1)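 Test system: uninfected HEp-2 human cells, no virus added. Input: 10,595 HEp-2 cells per well. Times: six-day compound exposure at 37 °C. Technique: ATP-based luminescence with CellTiter-Glo reagent. Measure: percent viability versus cell-control median, CC50 from four-parameter fit. Dosing: two-fold compound dilution series, 0.5% DMSO final. Replication: triplicate wells per compound concentration.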

[2] = as above; conditions: HEp-2 cell viability, luminescence (cytotoxicity counter-screen); at 150 µM (top of the series)
How it was run: as §1

## CN(C)c1ccc(Cn2c(=O)n(Cc3ccc(C(=O)NCC4COC4)cc3)c(=O)c3ccccc32)cc1
[1]
  CC50: 29.7 µM

## O=C(O)c1ccc(Cn2c(=O)n(Cc3ccc(C(=O)NCC4COC4)cc3)c(=O)c3ccccc32)cc1
[2]
  viability: 119% (inactive) and 107% (inactive)
